“Also recorded” adds a separate entry of the source.
Experiments:
[1] = tested on: patients with solid tumors; experiment: First-in-human phase I dose escalation: safety and tolerability; assay type: in vivo
How it was run: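 The design was a rolling-six dose escalation across 5–300 mg in 8 cohorts, starting with a single run-in dose 7 days before cycle 1. Dosing was oral, Mon-Wed-Fri, in 28-day cycles. An added cohort escalated within each patient: one week at 120 mg, then 180 mg, then 240 mg during cycle 1. Toxicity was assessed weekly. Patients with hypertension on medication or abnormal fasting glucose were excluded.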

ROCK 2 = conditions: cited from earlier work
ROCK I = conditions: cited from earlier work
AKT1 = conditions: cited from earlier work
p-MLC2 in tumor biopsies = experiment: p-MLC2 in paired tumor biopsies by immunohistochemistry; assay type: in vivo, human; conditions: 180 mg dose level, 5 paired biopsies
How it was run: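 Fresh tumor biopsies were taken before and after treatment at 180 mg. Four-μm sections were heated at 60 °C for 20 min and retrieved in Tris pH 9 at 110 °C for 6 min. Staining used primary antibody 40 min at RT, biotinylated secondary 1:200, ABC-HRP amplification, VIP substrate and hematoxylin counterstain. Positive-cell detection used intensity scores 0–3, with a random-trees classifier separating tumor from stroma.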

AKT2 = conditions: cited from earlier work
advanced solid tumors = experiment: Clinical efficacy; assay type: in vivo, human; conditions: all dose levels
How it was run: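 Patients with metastatic solid tumors who had already received standard-of-care treatment took oral test compound three days a week (Mon-Wed-Fri) in 28-day cycles. Cohorts received flat doses from 5 to 300 mg, and one further cohort used intra-patient escalation from 120 to 180 to 240 mg.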

[2] = tested on: p-GSK3β in platelet-rich plasma; experiment: p-GSK3β; assay type: in vivo, human
How it was run: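 Blood was sampled at baseline and at 2, 6, 24 and 48 h after the run-in dose and after the cycle 2, day 1 dose. Platelet-rich plasma was prepared, and GSK3β Ser9 phosphorylation was measured by MSD electrochemiluminescent immunoassay. Results were expressed as percent of baseline, normalized to total GSK3β, and compared with predose by Dunnett's test.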

AKT3 = conditions: cited from earlier work
[3] = tested on: p-cofilin in tumor biopsies; experiment: p-cofilin in pre- and post-treatment tumor biopsies, Protein Simple WES assay; assay type: in vivo, human; conditions: 8 pre- and post-treatment biopsies
How it was run: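 Tumor biopsies were taken pre-dose and 24 h post-dose (cycle 1 day 15 or cycle 2 day 1) at 180 mg given thrice weekly. Phospho- and total cofilin were measured by capillary immunoassay (WES), normalized to GAPDH, and quantified as the area under the chemiluminescence peak. Phospho-cofilin was expressed as percent of pre-dose level.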

[4] = assay type: in vivo; conditions: human, plasma, oral
[5] = Cohort 9 120-180-240 mg (n=7), grade 1

## NC[C@@](O)(c1ccc(Cl)cc1)c1ccc(-c2cn[nH]c2)cc1 [AT13148]
[1]; 180 mg
  dose-limiting toxicity: skin rash; also recorded: maculopapular rash
[1]; 240 mg
  dose-limiting toxicities: pneumonitis and elevated liver enzymes; also recorded: elevated transaminases and pneumonitis
[1]; 300 mg
  dose-limiting toxicity: hypotension
[1]; 5 - 300 mg
  most common (treatment related) side effects: fatigue, nausea, headaches and hypotension; also recorded: hypotension, nausea, headache and fatigue
[1]; Cohort 1 5 mg (n=4), grade 1
  Anorexia, No. subjects: 1
  Nausea, No. subjects: 1
[1]; Cohort 1 5 mg (n=4), grade 2
  Fatigue, No. subjects: 1
[1]; Cohort 2 10 mg (n=5), grade 1
  Hypotension, No. subjects: 1
[1]; Cohort 8 300 mg (n=5), grade 1
  Flushing, No. subjects: 1
  Headache, No. subjects: 3
  Nausea, No. subjects: 2
  Vomiting, No. subjects: 1
[1]; [5]
  Anorexia, No. subjects: 2
  Diarrhea, No. subjects: 2
  Fatigue, No. subjects: 2
  Hypotension, No. subjects: 2
  Nausea, No. subjects: 4
  Vomiting, No. subjects: 1
[1]; Cohort 9 120-180-240 mg (n=7), grade 2
  Fatigue, No. subjects: 2
[1]; Cohort 9 intra-patient dose escalation 120-180-240 mg
  DLTs reported: two DLTs (grade 3 pneumonitis at 240 mg and grade 3 rash at 180 mg)
[1]; all cohorts (n = 51)
  Anorexia, Total No. subjects: 7 (13.7%)
  Diarrhea, Total No. subjects: 7 (13.7%)
  Fatigue, Total No. subjects: 9 (17.6%)
  Flushing, Total No. subjects: 6 (11.8%)
  Headache, Total No. subjects: 12 (23.5%)
  Hypotension, Total No. subjects: 20 (39.2%)
  Nausea, Total No. subjects: 15 (29.4%)
  Vomiting, Total No. subjects: 7 (13.7%)
[1]; dose doubling from 5 - 160 mg
  dose-limiting toxicities: no dose-limiting toxicities reported
[1]; in vivo
  time of occurrence of hypotension after dosing: ≤ 8 h
[1]; orally on days 1, 3 and 5 of each week, 28-day cycles
  maximally tolerated dose: 180 mg
ROCK 2
  IC50: 0.004 µM
ROCK I
  IC50: 0.006 µM
AKT1
  IC50: 0.038 µM
p-MLC2 in tumor biopsies
  paired biopsies with reduction of p-MLC2 (H scores) post-treatment: 1/5
AKT2
  IC50: 0.402 µM
Advanced solid tumors
  tumor response: No complete or partial responses; also recorded: no clinical responses
[2]; 300 mg, 2 - 6 hrs (legend: 2 - 24 hrs) after treatment, Dunnett's test
  change of p-GSK3β levels in platelet-rich plasma vs predose: statistically significant reduction; also recorded: reduced; also recorded: transient reduction
[2]; doses lower than 300 mg
  change of p-GSK3β levels in platelet-rich plasma vs predose: not significant
AKT3
  IC50: 0.05 µM
[3]; 180 mg dose level
  post-treatment biopsies showing a reduction of p-cofilin: 5/8
[3]; 180 mg thrice a week
  post-treatment biopsies with ≥50% (>50%) reduction of p-cofilin: 3/8
[4]
  half-life: 14.4 to 32.2 h
[4]; 180 mg
  AUC: 13.4 µM·h
  Cmax: 0.383 µM
